Assay outcomes from PubChem.
An excerpt weighted towards active compounds, which were near 1.9% of everything screened.
V-ATPase pH: regulators of yeast V-ATPase proton transport. S. cerevisiae, pHLuorin cytosolic pH fluorescence. response, % at 10 µM. hit rate 0.37% among 350,000. AID 504577; in the data active means response mostly above about 7.3%, no sharp cut-off; inactive means mostly below about 5.4%; further: actives read high
beta cell repl: MIN6 beta-cell proliferation induction; proliferation, % at 10 µM; AID 2380; hit rate 0.29% among 330,000; MIN6 cells proliferation, ATPlite luminescence, 48 h; cells starved in 0.2% serum; 100% = growth in 10% serum;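 active means compounds whose signal lies at least 3.5 SD above the mean of all wells on their plate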;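 further: 0% = DMSO-treated cells in low-serum medium and 100% = 10% serum control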
CR mimetic SO: caloric restriction mimetics inhibiting age-related superoxide in yeast; superoxide response (% of plate mean), % at 10 µM; hit rate 0.18% among 330,000; AID 2690; S. cerevisiae aged cells, superoxide DHE fluorescence; active compounds read low;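 active means superoxide response under a set limit, about three screen SD below normal, cut at about 65% in these data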;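 further: yeast aged for seven days with compound at 30 °C before DHE staining; 100% = average MFI of all compound-treated wells on the plate with controls excluded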
KLK7 zymogen act: activates the human kallikrein-7 zymogen. purified proKLK7, EDANS-DABCYL substrate fluorescence; 100% is mature enzyme control, 0% vehicle. activation, % at 7 µM. hit rate 0.9% among 370,000. AID 652039;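 active means activation above the mean of all tested compounds plus 3 SD, computed per campaign excluding outliers beyond control limits, cut at about 13% in these data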
Target sequence (P49862 whole entry, looked up): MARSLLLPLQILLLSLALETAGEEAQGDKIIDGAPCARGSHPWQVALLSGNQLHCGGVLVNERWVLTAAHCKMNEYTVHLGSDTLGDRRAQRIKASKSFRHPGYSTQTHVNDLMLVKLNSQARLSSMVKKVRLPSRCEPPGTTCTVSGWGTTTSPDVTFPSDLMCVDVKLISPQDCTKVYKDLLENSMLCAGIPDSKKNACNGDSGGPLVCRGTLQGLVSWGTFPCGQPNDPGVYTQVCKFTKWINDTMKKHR
Rce1 inhib: inhibitors of yeast Ras-converting enzyme | Q03530 | yeast membranes, quenched prenylated peptide cleavage fluorescence | calls only | hit rate 0.27% among 290,000;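 active means fall in fluorescence gain of 50% or more versus controls, with final raw signal at or below 3038400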;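 further: plate controls were neutral control wells for no effect and wells lacking membranes for full effect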
T cell modulator: T cell immune modulators affecting CD8 T cell-vesicle binding. AID 2052. response (vesicle binding), % at 7 µM. 2C CD8+ T cell-vesicle binding, flow cytometry; active compounds read low. hit rate 0.068% among 330,000;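 active means response, share of CD8 T cells binding vesicles, and their 90th percentile fluorescence all below set limits, cut at about 80% in these data, passing the limit was not always enough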;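 further: values below 100% mean blocked vesicle binding to the CD8+ T cells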
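material = purified 2C TCR transgenic mouse naive CD8+ T cells | controls = Unloaded micro-vesicles (low), QL9 vesicles with 0.7% DMSO (high) | detection = cytometric PE anti-B7-1 and Alexa647 anti-CD8 signals after 1% paraformaldehyde fixation | incubation = binding step 1.5 h, 37 °C, antibody labelling 20 min, ice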
VATPase regulator: regulators of yeast V-ATPase proton transport. response, % at 10 µM. hit rate 2% among 980. AID 602197. shares compounds with V-ATPase pH. S. cerevisiae pHLuorin cytosolic pH; in the data active means response above about 24%;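 further: plate controls were vehicle wells for no effect and positive control wells for full effect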
The depositor's hits bear a star; i = inactive; . = no result shown.

SMILES	V-ATPase pH	beta cell repl	CR mimetic SO	KLK7 zymogen act	Rce1 inhib	T cell modulator	VATPase regulator
C#CCOCCOCCOCCNc1nc(N2CCN(C(=O)CCCCCCCCCCNC(=O)Cn3cc(C[C@@H](C)O)nn3)CC2)nc(N2CCN(C(=O)CCCCCCCCCCNC(=O)[C@@H]([C@H](C)CC)n3cc(CCCCCN)nn3)CC2)n1	11	-9	99	.	.	596	.
Cc1ccc(S(=O)(=O)Nc2cnc3ccccc3c2)cc1	9.9*	0	97	1	i	836	-5
CN(C(=O)COC(=O)c1ccc(Cl)cc1N)C1CCS(=O)(=O)C1 (configuration not stated)	11*	-4	91	3	i	179	-1
O=C(CSc1nnc(-c2ccco2)n1-c1ccc(Cl)cc1)Nc1ccccc1-c1ccccc1	.	.	.	0	.	.	.
CC(=O)c1nnn(-c2cccc(C#N)c2)c1C	13*	-2	97	-1	i	i	-1
COc1ccc2c(=O)c(-c3ccccc3C)c(C)oc2c1	-2	0	75	0	i	317	.
Cc1ccc(S(=O)(=O)C(C#N)c2nc3ccccc3nc2OCCO)cc1 (configuration not stated)	2	2	101	-2	i	272	.
COc1ccc2c(c1)C(CC(=O)NN)CCC2 (configuration not stated)	13*	.	.	0	.	.	0
CCOC(=O)[C@]12CCCCC/C=C\1N(CCc1ccc(Cl)cc1)C(=O)[C@H]2CC(=O)N1CCSCC1	.	.	.	0	.	.	.
O=C(Nc1ccccc1)Nc1cccc(-c2cn3cccnc3n2)c1	-1	-2	113	1	i	217	.
O=C(c1ccc2ccccc2c1O)N1CCCCC1	3	.	.	-4	.	.	.
